Laboratory results: ChEMBL document CHEMBL1125745, “Unsaturated and carbocyclic nucleoside analogues: synthesis, antitumor, and antiviral activity” (J Med Chem, 1991)

Columns and labels:
L1210 [1] = test: Cytotoxicity was evaluated against L1210 leukemia cell line at 500 ug/disk.; assay type: functional, Mus musculus
Method in brief: (§1)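 Disk zone assay: analogue dilutions on 6.5 mm paper disks were placed on dishes with a 0.8% agar bottom layer and a 0.44% soft-agar top layer of tumor cells (≤1 × 10^5/plate) in Fishers-CMRL-1066 with 12% horse serum. Plates were incubated 6-10 days and the inhibition zone was measured by microscope; 200 zone units = 6 mm.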

PO3 [2] = test: Cytotoxicity was evaluated against PO3 cell line at 1000 ug/disk.
L1210 [3] = test: Inhibitory activity against murine leukemia L1210 cells; assay type: functional, cell-based; conditions: Mus musculus
[4] = Cytotoxicity was evaluated against low malignancy line at 500 ug/disk.; assay type: functional; method in brief: as §1
Mus musculus [5] = species: Mus musculus; test: Concentration that reduces Rauscher murine leukemia virus titer by 50%; assay type: functional, organism-based
Method in brief: (§2)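 SC-1 cells (1 × 10^4/well) were pretreated with polybrene, infected 2 h at 37 °C with F-MuLV or R-MuLV in EMEM-5 with 8 µg/mL polybrene, washed, and refed with analogue for 72 h. They were then UV-irradiated and overlaid with XC cells (2 × 10^5) for 48 h, fixed and stained with crystal violet. Multinucleated cells were counted and EC50 was taken by linear regression versus untreated cultures.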

[6] = Selectivity index is the ratio of IC50 to EC50 of F-MuLV.; assay type: functional
[7] = Selectivity index which is the ratio of IC50 to EC50 of R-MuLV.; assay type: functional
Mus musculus [8] = species: Mus musculus; test: Concentration that reduces Friend murine leukemia virus titer by 50%; assay type: functional, organism-based; method in brief: as §2
Mus musculus [9] = species: Mus musculus; test: Cytotoxicity was evaluated; assay type: functional
Method in brief: (§3)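 SC-1 cells (1 × 10^4 cells/mL) were seeded, incubated overnight at 37 °C, refed with EMEM-10 and given diluted analogue in triplicate for 72 h at 37 °C. Cells were trypsinized and counted in a Coulter counter. The mean of three wells gave percent of control count, and IC50 was calculated by linear regression.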

MC-38 = test: Cytotoxicity was evaluated against C38 solid tumor of mouse at 500 ug/disk.; assay type: functional; parameters: unit not given beside the values; method in brief: as §1
Homo sapiens [10] = species: Homo sapiens; test: Cytotoxicity was evaluated against C116 human solid tumor at 500 ug/disk.; assay type: functional; method in brief: as §1
L1210 [11] = test: Cytotoxicity was evaluated against L1210 leukemia cell line at 1000 ug/disk.; assay type: functional, Mus musculus; method in brief: as §1
[12] = Cytotoxicity was evaluated against low malignancy line at 1000 ug/disk.; assay type: functional; method in brief: as §1
L1210 [13] = test: Compound were evaluated for inhibition of macromolecular synthesis in murine leukemia L1210 cells at 4 hour against RNA.; assay type: functional, Mus musculus; parameters: scale not given: the % may be the effect or the level left
L1210 [14] = test: Compound were evaluated for inhibition of macromolecular synthesis in murine leukemia L1210 cells at 4 hour against DNA.; assay type: functional, Mus musculus; parameters: scale not given: the % may be the effect or the level left
L1210 [15] = test: Compound were evaluated for inhibition of macromolecular synthesis in murine leukemia L1210 cells at 1 hour against DNA.; assay type: functional, Mus musculus; parameters: scale not given: the % may be the effect or the level left
L1210 [16] = test: Compound were evaluated for inhibition of macromolecular synthesis in murine leukemia L1210 cells at 1 hour against Protein; assay type: functional, Mus musculus; parameters: scale not given: the % may be the effect or the level left
L1210 [17] = test: Compound were evaluated for inhibition of macromolecular synthesis in murine leukemia L1210 cells at 1 hour against RNA.; assay type: functional, Mus musculus; parameters: scale not given: the % may be the effect or the level left
L1210 [18] = test: Compound were evaluated for inhibition of macromolecular synthesis in murine leukemia L1210 cells at 4 hour against Protein; assay type: functional, Mus musculus; parameters: scale not given: the % may be the effect or the level left
Mus musculus [19] = species: Mus musculus; test: Cytotoxicity was evaluated and represented as IC50.; assay type: functional; method in brief: as §3
PO3 [20] = test: Cytotoxicity was evaluated against PO3 cell line at 250 ug/disk.; assay type: functional, Mus musculus; method in brief: as §1
[21] = Cytotoxicity was evaluated against low malignancy line at 250 ug/disk.; assay type: functional; method in brief: as §1
L1210 [22] = test: Cytotoxicity was evaluated against L1210 leukemia cell line at 250 ug/disk.; assay type: functional, Mus musculus; method in brief: as §1
Homo sapiens [23] = species: Homo sapiens; test: Cytotoxicity was evaluated against PO1 human solid tumor at 500 ug/disk.; assay type: functional; method in brief: as §1
[24] = Cytotoxicity was evaluated against CO9 solid tumor of mouse at 500 ug/disk.; assay type: functional; method in brief: as §1

Compound: Nc1ccn(C/C=C/CCl)c(=O)n1
- Cytotoxicity (L1210 [1]): 520
- Cytotoxicity (PO3 [2]): 550
- IC50 (L1210 [3]): 50 µM
- Cytotoxicity [4]: 370

Compound: Cc1cn([C@H]2C[C@H](N=[N+]=[N-])[C@@H](CO)O2)c(=O)[nH]c1=O [ZIDOVUDINE]
- EC50 (Mus musculus [5]): 0.046 µM
- SI [6]: 17000
- SI [7]: 12900
- EC50 (Mus musculus [8]): 0.035 µM
- IC50 (Mus musculus [9]): 594 µM

Compound: NC1=NC(Cl)c2c(ncn2C/C=C/CCl)N1 (centres undefined)
- Cytotoxicity (L1210 [1]): 800
- Cytotoxicity (MC-38): 700
- IC50 (L1210 [3]): 39 µM
- Cytotoxicity [4]: 600

Compound: N=c1ncn2c3c1ncn3CC=CC2
- IC50 (L1210 [3]): > 1000 µM

Compound: Cc1cn(CC#CCCl)c(=O)[nH]c1=O
- Cytotoxicity (L1210 [1]): 520
- Cytotoxicity (MC-38): 630
- IC50 (L1210 [3]): 140 µM
- Cytotoxicity [4]: 610

Compound: Nc1ccn(C/C=C/CO)c(=O)n1
- IC50 (L1210 [3]): > 550 µM

Compound: Cc1cn(C/C=C\CO)c(=O)[nH]c1=O
- IC50 (L1210 [3]): > 1000 µM

Compound: Nc1ncnc2c1ncn2CCCCCl
- IC50 (L1210 [3]): > 440 µM

Compound: Nc1ccn([C@H]2CC[C@@H](CO)O2)c(=O)n1 [ZALCITABINE]
- EC50 (Mus musculus [5]): 13.8 µM
- SI [6]: > 4.4
- SI [7]: > 7.3
- EC50 (Mus musculus [8]): 23 µM
- IC50 (Mus musculus [9]): > 100 µM

Compound: NC1=NC(N)c2c(ncn2C=C=CCO)N1 (centres undefined)
- EC50 (Mus musculus [5]): 118 µM
- SI [6]: 2.2
- Cytotoxicity (Homo sapiens [10]): 200
- Cytotoxicity (MC-38): 180
- SI [7]: 2.2
- IC50 (L1210 [3]): 60 µM
- EC50 (Mus musculus [8]): 118 µM
- Cytotoxicity (L1210 [11]): 150
- IC50 (Mus musculus [9]): 255 µM
- Cytotoxicity [4]: 40

Compound: Cc1cn(C=C=CCO)c(=O)nc1N
- Cytotoxicity [12]: 550
- Cytotoxicity (Homo sapiens [10]): 500
- Cytotoxicity (MC-38): 520
- IC50 (L1210 [3]): 620 µM
- Cytotoxicity (L1210 [11]): 500

Compound: Nc1nc(O)c2ncn(C=C=CCO)c2n1
- IC50 (L1210 [3]): > 350 µM

Compound: Nc1ncnc2c1ncn2C/C=C/CCl
- Cytotoxicity (L1210 [1]): 630
- Cytotoxicity (MC-38): 600
- IC50 (L1210 [3]): 45 µM
- Cytotoxicity [4]: 400

Compound: Nc1ncnc2c1ncn2/C=C\CCO
- EC50 (Mus musculus [5]): 160 µM
- SI [6]: > 1.6
- SI [7]: > 1.9
- IC50 (L1210 [3]): 200 µM
- EC50 (Mus musculus [8]): 194 µM
- IC50 (Mus musculus [9]): > 300 µM

Compound: Nc1ncnc2c1ncn2C/C=C\CCl
- Cytotoxicity (L1210 [1]): 220
- Cytotoxicity (MC-38): 280
- Control (L1210 [13]): 73%
- IC50 (L1210 [3]): 22 µM
- Control (L1210 [14]): 68%
- Control (L1210 [15]): 80%
- Control (L1210 [16]): 99%
- Control (L1210 [17]): 98%
- Control (L1210 [18]): 60%
- Cytotoxicity [4]: 200

Compound: O=C(O)P(=O)(O)O [FOSCARNET]
- EC50 (Mus musculus [5]): 42.8 µM
- SI [6]: 9.1
- SI [7]: 23.4
- EC50 (Mus musculus [8]): 110 µM
- IC50 (Mus musculus [19]): 1000 µM

Compound: Nc1ccn(CC#CCO)c(=O)n1
- IC50 (L1210 [3]): > 550 µM

Compound: Nc1ccn(C/C=C\CO)c(=O)n1
- IC50 (L1210 [3]): > 1000 µM

Compound: Nc1ncnc2c1ncn2C/C=C\CO
- EC50 (Mus musculus [5]): 124 µM
- Cytotoxicity (PO3 [20]): 260
- SI [6]: > 1.7
- SI [7]: > 2.4
- IC50 (L1210 [3]): 490 µM
- EC50 (Mus musculus [8]): 175 µM
- Cytotoxicity [21]: 240
- IC50 (Mus musculus [9]): > 300 µM
- Cytotoxicity (L1210 [22]): 200

Compound: Nc1nc(O)c2ncn(C/C=C\CO)c2n1
- IC50 (L1210 [3]): 680 µM

Compound: Cc1cn(C/C=C\CCl)c(=O)[nH]c1=O
- Cytotoxicity (L1210 [1]): 610
- Cytotoxicity (Homo sapiens [23]): 550
- IC50 (L1210 [3]): 46 µM
- Cytotoxicity [24]: 320
- Cytotoxicity [4]: 400
